Experiments:
[1] = target: NAD(P)H dehydrogenase [quinone] 1 (Homo sapiens) (UniProt P15559); experiment: Kinetic analysis using purified human DT-diaphorase.
Summary of the method: (§1)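 Purified human DT-diaphorase (4.8 × 10-4 mg) with 1 mM NADH, 55 µM cytochrome c, 0.01 mM dithiothreitol in 0.05 M Tris pH 7.6; quinone in DMSO starts reaction. Run in triplicate at 25 °C, following cytochrome c reduction at 550 nm, no-enzyme background controls. Initial linear rates; KM and Vmax from Hanes plot.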

[2] = target: NAD(P)H dehydrogenase [quinone] 1 (Homo sapiens) (UniProt P15559); experiment: Ratio of Kcat and Km; summary of the method: as §1
HT-29 = experiment: cytotoxic activity against human colon carcinoma HT-29 cell lines.; type: functional
Summary of the method: (§2)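 Clonogenic survival: exponentially growing cells suspended at 1.7-2 × 10^5 cells/mL in serum-free MEM/HEPES, exposed 2 h at 37 °C, 5% CO2 to five final drug concentrations (solvent ethanol or DMSO, at most 1%), washed, plated at 2-3 densities, grown 10 days. Crystal violet-stained colonies of ≥50 cells counted; LC99 from log surviving fraction vs concentration.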

[3] = target: NAD(P)H dehydrogenase [quinone] 1 (Homo sapiens) (UniProt P15559); experiment: Ratio of Vmax and Km; set-up: unit not given here; summary of the method: as §1
BE = experiment: cytotoxic activity against human colon carcinoma BE cell lines.; type: functional; summary of the method: as §2

Chain of NAD(P)H dehydrogenase [quinone] 1 (Homo sapiens) (P15559 whole entry): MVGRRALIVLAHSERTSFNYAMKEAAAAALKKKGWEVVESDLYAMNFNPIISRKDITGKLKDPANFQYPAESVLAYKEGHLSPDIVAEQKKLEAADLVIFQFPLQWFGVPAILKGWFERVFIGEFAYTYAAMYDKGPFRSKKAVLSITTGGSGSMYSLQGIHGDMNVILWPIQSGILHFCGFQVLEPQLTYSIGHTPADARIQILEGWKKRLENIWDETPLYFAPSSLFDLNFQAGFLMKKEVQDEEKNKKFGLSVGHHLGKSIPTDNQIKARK

## CC(=O)OCC1=CC(=O)c2ccccc2C1=O
[1]
  k cat: 280 s⁻¹
[2]
  Ratio: 1.6
HT-29
  LC99: 64 µM
[3]
  Ratio: 1.4
BE
  LC99: 22 µM

## CN(CCCl)P(=O)(OCC1=CC(=O)c2ccccc2C1=O)N(C)CCCl
[1]
  k cat: 190 s⁻¹
[2]
  Ratio: 1.4
HT-29
  LC99: 4.5 µM
[3]
  Ratio: 1.2
BE
  LC99: 2.8 µM

## Cn1c(COP(N)(=O)N(CCCl)CCCl)nc2c1C(=O)C=CC2=O (stereo not drawn)
[1]
  k cat: 41 s⁻¹
[2]
  Ratio: 4.5
HT-29
  LC99: 220 µM
[3]
  Ratio: 0.4
BE
  LC99: 300 µM

## CC1=C(COP(N)(=O)N(CCCl)CCCl)C(=O)c2ccccc2C1=O (stereo not drawn)
[1]
  k cat: 78 s⁻¹
[2]
  Ratio: 8.6
HT-29
  LC99: 2.1 µM
[3]
  Ratio: 0.76
BE
  LC99: 1 µM

## NP(=O)(OCC1=CC(=O)c2ccccc2C1=O)N(CCCl)CCCl (stereo not drawn)
[1]
  k cat: 51 s⁻¹
[2]
  Ratio: 2
HT-29
  LC99: 11 µM
[3]
  Ratio: 1.8
BE
  LC99: 13 µM

## CSC1=C(COP(N)(=O)N(CCCl)CCCl)C(=O)c2ccccc2C1=O (stereo not drawn)
[1]
  k cat: 72 s⁻¹
[2]
  Ratio: 1.2
HT-29
  LC99: 4.2 µM
[3]
  Ratio: 1.1
BE
  LC99: 5.9 µM

## O=C1C=C(COP(=O)(NCCCl)NCCCl)C(=O)c2ccccc21
[1]
  k cat: 88 s⁻¹
[2]
  Ratio: 2.3
HT-29
  LC99: 14 µM
[3]
  Ratio: 2.1
BE
  LC99: 7.8 µM

## CN(CCBr)P(=O)(OCC1=CC(=O)c2ccccc2C1=O)N(C)CCBr
[1]
  k cat: 115 s⁻¹
[2]
  Ratio: 1.3
HT-29
  LC99: 4.5 µM
[3]
  Ratio: 1.1
BE
  LC99: 1.2 µM

## CC1=C(COP(N)(=O)N(CCBr)CCBr)C(=O)c2ccccc2C1=O (stereo not drawn)
[1]
  k cat: 63 s⁻¹
[2]
  Ratio: 9.1
HT-29
  LC99: 1.7 µM
[3]
  Ratio: 0.81
BE
  LC99: 1.2 µM

## NP(=O)(OCC1=CC(=O)c2ccccc2C1=O)N1CCOCC1 (stereo not drawn)
[1]
  k cat: 15 s⁻¹
[2]
  Ratio: 0.16
HT-29
  LC99: 89 µM
[3]
  Ratio: 0.83
BE
  LC99: 72 µM

## NP(=O)(OCC1=CC(=O)c2ccccc2C1=O)N(CCBr)CCBr (stereo not drawn)
[1]
  k cat: 46 s⁻¹
[2]
  Ratio: 2.2
HT-29
  LC99: 7.8 µM
[3]
  Ratio: 2
BE
  LC99: 4.6 µM

## CC1=C(COP(=O)(N(C)CCBr)N(C)CCBr)C(=O)c2ccccc2C1=O
[1]
  k cat: 180 s⁻¹
[2]
  Ratio: 0.5
HT-29
  LC99: 1.5 µM
[3]
  Ratio: 0.44
BE
  LC99: 0.44 µM

## CC1=CC(=O)c2ccccc2C1=O
[1]
  k cat: 700 s⁻¹
[2]
  Ratio: 5.8
[3]
  Ratio: 0.5

## Cn1c(COP(N)(=O)N(CCBr)CCBr)nc2c1C(=O)C=CC2=O (stereo not drawn)
[1]
  k cat: 66 s⁻¹
[2]
  Ratio: 3.1
HT-29
  LC99: 130 µM
[3]
  Ratio: 0.28
BE
  LC99: 120 µM

## NP(=O)(OCC1=C(Br)C(=O)c2ccccc2C1=O)N(CCCl)CCCl (stereo not drawn)
[1]
  k cat: 97 s⁻¹
[2]
  Ratio: 3
HT-29
  LC99: 4.1 µM
[3]
  Ratio: 2.7
BE
  LC99: 3.3 µM

Reference: ChEMBL document CHEMBL1133441, “Development of novel quinone phosphorodiamidate prodrugs targeted to DT-diaphorase” (2000)
